Data reported in ChEMBL document CHEMBL1123430, “Potential tumor- or organ-imaging agents. 26. Polyiodinated 2-substituted triacylglycerols as hepatographic agents” (J Med Chem, 1986).

Legend:
[1] = test system: Rattus norvegicus; experiment: Distribution of radioactivity of radiolabeled compound in blood of female rats 5 minutes after intravenous administration; format: ADME, organism-based; conditions: in vivo
[2] = test system: Rattus norvegicus; experiment: Distribution of radioactivity of radiolabeled compound in heart of female rats 30 minutes after intravenous administration; format: ADME, organism-based; conditions: in vivo, 0.5 h
[3] = test system: Rattus norvegicus; experiment: Distribution of radioactivity of radiolabeled compound in blood of female rats 30 minutes after intravenous administration; format: ADME, organism-based; conditions: in vivo, 0.5 h
[4] = test system: Rattus norvegicus; experiment: Distribution of radioactivity of radiolabeled compound in heart of female rats 5 minutes after intravenous administration; format: ADME, organism-based; conditions: in vivo
[5] = test system: Rattus norvegicus; experiment: Distribution of radioactivity of radiolabeled compound in kidney of female rats 30 minutes after intravenous administration; format: ADME, organism-based; conditions: in vivo, 0.5 h
[6] = test system: Rattus norvegicus; experiment: Distribution of radioactivity of radiolabeled compound in kidney of female rats 5 minutes after intravenous administration; format: ADME, organism-based; conditions: in vivo
[7] = test system: Rattus norvegicus; experiment: Distribution of radioactivity of radiolabeled compound in liver of female rats 30 minutes after intravenous administration; format: ADME, organism-based; conditions: in vivo, 0.5 h
[8] = test system: Rattus norvegicus; experiment: Distribution of radioactivity of radiolabeled compound in liver of female rats 5 minutes after intravenous administration; format: ADME, organism-based; conditions: in vivo
[9] = test system: Rattus norvegicus; experiment: Distribution of radioactivity of radiolabeled compound in lung of female rats 30 minutes after intravenous administration; format: ADME, organism-based; conditions: in vivo, 0.5 h
[10] = test system: Rattus norvegicus; experiment: Distribution of radioactivity of radiolabeled compound in lung of female rats 5 minutes after intravenous administration; format: ADME, organism-based; conditions: in vivo
[11] = test system: Rattus norvegicus; experiment: Percentage […]/CH3OH extract of the radiolabeled compound in rat liver 30 minutes after iv administration (+/-SEM); format: functional
Procedure, shortened: (§1)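 Liver and plasma were taken at 5 or 30 min. Plasma was extracted by a modified Folch procedure, and liver was homogenized and extracted. Extracts were run on TLC in hexane/ethyl acetate (5:2) for esters or THF/hexane (1:1) for acids, with unlabeled compound as reference. Plates were cut into 1-cm strips and counted. Values are percent ± SEM, n = 3-5.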

[12] = test system: Rattus norvegicus; experiment: Percentage […]/CH3OH extract of the radiolabeled compound in rat liver 5 minutes after iv administration (+/-SEM); format: functional; procedure, shortened: as §1
[13] = test system: Rattus norvegicus; experiment: Percentage […]/CH3OH extract of the radiolabeled compound in rat plasma 30 minutes after iv administration (+/-SEM); format: functional; procedure, shortened: as §1
[14] = test system: Rattus norvegicus; experiment: Percentage […]/CH3OH extract of the radiolabeled compound in rat plasma 5 minutes after iv administration (+/-SEM); format: functional; procedure, shortened: as §1
[15] = test system: Rattus norvegicus; experiment: Percentage parent compound in rat liver 30 minutes after iv administration of the radiolabeled compound by thin-layer chromatography; format: functional; procedure, shortened: as §1
[16] = test system: Rattus norvegicus; experiment: Percentage parent compound in rat liver 5 minutes after iv administration of the radiolabeled compound by thin-layer chromatography; format: functional; procedure, shortened: as §1
[17] = test system: Rattus norvegicus; experiment: Percentage parent compound in rat plasma 30 minutes after iv administration of the radiolabeled compound by thin-layer chromatography; format: functional; procedure, shortened: as §1
[18] = test system: Rattus norvegicus; experiment: Percentage parent compound in rat plasma 5 minutes after iv administration of the radiolabeled compound by thin-layer chromatography; format: functional; procedure, shortened: as §1
[19] = test system: Rattus norvegicus; experiment: Polyacrylamide Gel Electrophoresis (PAGE) analysis of rat plasma after intravenous administration of radiolabeled compound concentration of below albumin […]; format: functional, organism-based
Procedure, shortened: (§2)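 ¹²⁵I-labeled compound, radioiodinated by exchange in a pivalic acid melt, solubilized in normal saline with Tween 20 and given iv to adult female Sprague–Dawley rats (200–250 g), 5–30 μCi/animal, 3–4 rats per time point. Plasma was run on polyacrylamide gels. Gels were sectioned and gamma counted. Radioactivity per band (stacking gel, LDL, HDL, albumin, below albumin) is given as % of total applied; mean ± SEM, n = 3-5.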

[20] = test system: Rattus norvegicus; experiment: Polyacrylamide Gel Electrophoresis (PAGE) analysis of rat plasma 30 minutes after intravenous administration of radiolabeled compound (below albumin); format: functional, organism-based
Procedure, shortened: (§3)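 Gels were sectioned and counted in a γ counter. Radioactivity in each band (stacking gel, LDL, HDL, albumin, below albumin) is expressed as a percentage of the total radioactivity applied to the gel, ± SEM, n = 3-5.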

[21] = test system: Rattus norvegicus; experiment: Polyacrylamide Gel Electrophoresis (PAGE) analysis of rat plasma 30 minutes after intravenous administration of radiolabeled compound in albumin; format: functional, organism-based; procedure, shortened: as §3
[22] = test system: Rattus norvegicus; experiment: Polyacrylamide Gel Electrophoresis (PAGE) analysis of rat plasma 30 minutes after intravenous administration of radiolabeled compound in high density lipoprotein; format: functional, organism-based; procedure, shortened: as §3
[23] = test system: Rattus norvegicus; experiment: Polyacrylamide Gel Electrophoresis (PAGE) analysis of rat plasma 30 minutes after intravenous administration of radiolabeled compound in low-density lipoprotein; format: functional, organism-based; procedure, shortened: as §3
[24] = test system: Rattus norvegicus; experiment: Polyacrylamide Gel Electrophoresis (PAGE) analysis of rat plasma 30 minutes after intravenous administration of radiolabeled compound in stacking gel; format: functional, organism-based; procedure, shortened: as §3
[25] = test system: Rattus norvegicus; experiment: Polyacrylamide Gel Electrophoresis (PAGE) analysis of rat plasma 5 minutes after intravenous administration of radiolabeled compound (below albumin); format: functional, organism-based; procedure, shortened: as §2
[26] = test system: Rattus norvegicus; experiment: Polyacrylamide Gel Electrophoresis (PAGE) analysis of rat plasma 5 minutes after intravenous administration of radiolabeled compound in high density lipoprotein; format: functional, organism-based; procedure, shortened: as §2
[27] = test system: Rattus norvegicus; experiment: Polyacrylamide Gel Electrophoresis (PAGE) analysis of rat plasma 5 minutes after intravenous administration of radiolabeled compound in low-density lipoprotein; format: functional, organism-based; procedure, shortened: as §2
[28] = test system: Rattus norvegicus; experiment: Polyacrylamide Gel Electrophoresis (PAGE) analysis of rat plasma 5 minutes after intravenous administration of radiolabeled compound in stacking gel; format: functional, organism-based; procedure, shortened: as §2
[29] = test system: Rattus norvegicus; experiment: Polyacrylamide Gel Electrophoresis (PAGE) analysis of rat plasma 5 min after intravenous administration of radiolabeled compound in albumin; format: functional, organism-based; procedure, shortened: as §3

`CCCCCCCCCCCCCCCC(=O)OCC(COC(=O)CCCCCCCCCCCCCCC)OC(=O)CCc1c(I)cc(I)c(N)c1I` showed a Dose [1] of 5.99%, a Dose [2] of 2.43% and a Dose [3] of 3.23%. For the same molecule, the Dose [4] was 1.34%, the Dose [5] was 1.65% and the Dose [6] was 1.18%. It also gave a Dose [7] of 1.22%, a Dose [8] of 1.74% and a Dose [9] of 0.93%. The Dose [10] was 1.2%, the Activity [11] was 52.1% and the Activity [12] was 68.4%. The Activity [13] was 69.4%, the Activity [14] was 79.1% and the Activity [15] was 47.7%. For the same molecule, the Activity [16] was 72.5%, the Activity [17] was 86.1% and the Activity [18] was 75.5%. The Concentration [19] was 69.4 [middle of 4 runs], the Concentration [20] was 4.4 and the Concentration [21] was 27. The Concentration [22] was 48.9%, the Concentration [23] was 15.7% and the Concentration [24] was 4%. The Concentration [25] was 2.4, the Concentration [26] was 57.1 and the Concentration [27] was 20.2%. The Concentration [28] was 4.6% and the Concentration [29] was 14.6.
